Laboratory results taken from the EternaBench riboswitch data.

Test system: MS2 coat protein
Assay: apparent Kd, MS2 coat protein; higher = weaker binding; RNA-MaP array; FMN 200 µM where present
Procedure, shortened: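 The apparent Kd is the median of filtered binding-curve fits, one per cluster, to green signal normalised to red-channel RNA signal and control-cluster median Fmax. The clusters were on Illumina sequencing chips, and stalled E. coli RNA polymerase had transcribed the designs on them. Titration used SNAP-549-labelled MS2 coat protein from 0.7 or 1.5 nM, doubling to 3 µM, without and then with constant ligand, in 100 mM Tris-HCl pH 7.5, 80 mM KCl, 4 mM MgCl2, BSA, DTT, yeast tRNA and Tween-20.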

[1] = designed as: OFF switch for flavin mononucleotide, no ligand
[2] = ligand present: flavin mononucleotide, designed as: OFF switch for flavin mononucleotide
[3] = designed as: ON switch for flavin mononucleotide, no ligand
[4] = ligand present: flavin mononucleotide, designed as: ON switch for flavin mononucleotide

| Sequence | apparent Kd [1] | apparent Kd [2] | apparent Kd [3] | apparent Kd [4] |
| --- | --- | --- | --- | --- |
| UUACUAUAACAGAAGGCUAAAUAAUAUAUAAAUGGAGGAUAUGUUACAUGAGGAUCACCCAUGUUUCACCCACAUGAGGAUCAC | 13.7 nM | 42 nM |  |  |
| AAACAAGAAGGAUAUACAUUAUCGGAUCUUCCGGCAAUGCCACAUGAGGAUCACCCAUGUAGAAGGUCUAAAUU | 12.3 nM | 18.9 nM |  |  |
| UGAUCUUGAGUCAGGAUAUGCUGGUUUUUUUUUUAGCAGAAGGGACAUGAGGAUCACCCAUGUUCUCACUUUUU | 16.1 nM | 20.2 nM |  |  |
| UUCUUCAGGUCAGGAUAUGCACAAGUUCAACGAGCAGAAGGGACAUGAGGAUCACCCAUGUAAAGGGCACCGGCUAACGUUCGA | 258 nM | 182 nM |  |  |
| AGUCGGAGCAGAGGAUAUUACAUGAGGAUCACCCAUGUAAUAAGAUCAAGCUGGAAACAGCAAUGUAAGAAGGCUGCUCCGACA | 16.3 nM | 45.6 nM |  |  |
| CUGACGAUGUAAGGAUAUGCUGAGGAUAACUCAGCAGAAGGUACAUGAGGAUCACCCAUGUAAUAAGAUCAAUAAUAACGUCAG | 15.3 nM | 32.1 nM |  |  |
| UAAAUAAAGUAAGGAUAUACAUGAGGAUUUCUCGUAGAAGGUACAAGACAUGAGGAUCACCCAUGUAUCGCUCCGUAGAGCGUA |  |  | 138 nM | 237 nM |
| GCUGGACGAGGAUAUACAUUCGUGCUUCGGCACGUAAGAUCACAUGAGGAUCACCCAUGUAGAAGGUGUCCAGC | 42.1 nM | 200 nM |  |  |
| GGUGCCAUGUAGAAGGCAGAUCUGAUUCAGAUCUGAGGAUAUACAUGAGGAUCACCCAUGUGAAGGCACCGCACGAGAGUGCAA | 8.21 nM | 24 nM |  |  |
| UGUCGGAGCAGAGGAUAUUACAUGAGGAUCACCCAUGUAUGAACCAAUAGCUGGAAACAGCAAUGUAAGAAGGCUCCUCCGACA | 6.18 nM | 20.5 nM |  |  |
| CGAUAUUAUGUCAGGAUAUACAUUGCGAAAGCAAUGUAGAAGGGACAUGAGGAUCACCCAUGUCCUAACUAUCG | 12.5 nM | 14.2 nM |  |  |
| GAAGAGACAGGAUAUACAUGAGGAUCACCCAUGUGAGUAUGUUGGAGGCGGAGGAGGUGUAGAAGGGUCAAAGA | 24.3 nM | 26.1 nM |  |  |
| GAGUGACACCAGAAGGGCCAGGAAAGAACCCUGGUAGGAUAUGGAGCGCCCUCGUAACGACCGACAUGAGGAUCACCCAUGUCC |  |  | 193 nM | 34.7 nM |
| UGUGUGUGACAGGAUAUGCUGGUUGUGUGGCGGGUAGAAGGGUCUACAUGAGGAUCACCCAUGUGGCCGGUUGG | 22.8 nM | 21.5 nM |  |  |
| AUGCUCAGAGGAUAUACAUGAGGAUCACCCAUGUGUUACCGAGGAGUACGGUCGUCACGUAGAAGGCUGGGUAA | 17.9 nM | 58.8 nM |  |  |
| GGUUUGGGAGGAUAUGGCUUGUUUGACAUGAGGAUCACCCAUGUAAGUGGAUCUUCCGGGCCAGAAGGCUCGGGCC | 104 nM | 188 nM |  |  |
| CCGGAAACGGGUAGCCUGACAUGAGGAUCACCCAUGUGAUCAGAGGAUAUGGAUCCUAAUUGGAUCCAGAAGGCUGUUGGCUAC |  |  | 73.4 nM | 27.5 nM |
| UGUUGUAUUACAGGAUAUCUAUUAGUUUUGUUUAGAGAAGGGUAUUCACAUGAGGAUCACCCAUGUAUAUACGAGGAAGUUGUG |  |  | 59 nM | 65.2 nM |
| UUUUAACAUGAGGAUCACCCAUGUGAGGAUAUCGAAAUUUAUAUUAAUAUUAAUUAAUCGAGAAGGCACAUUUU | 106 nM | 113 nM |  |  |
| ACGAAACAUGAGGAUCACCCAUGUGAGGAUAUGUAAAUAGUAAACAAAUAAGAAAUAAACAGAAGGCACACAGG | 32.9 nM | 67 nM |  |  |
| UAUUAAUGCAAGGAUAUGCUUUUAAUUUUUUUUGCAGAAGGUGCAACAUGAGGAUCACCCAUGUUUCAGGGUAU | 42.1 nM | 57.6 nM |  |  |
| GUGCUCGUGUGAGGAUAUGCUUCCGUUUCGGCUGCAGAAGGUACUAUUAUACAUGAGGAUCACCCAUGUCGCUUUUCUCCGGUG |  |  | 26.6 nM | 27.5 nM |
| GUGUAGAGAGGAUAUACAUGAGGAUCACCCAUGUGAAUAAGAUAGAAUAAGAUAAAGUGUAGAAGGUUUAGUGU | 43 nM | 34.2 nM |  |  |
| AUACCUUAUGAGAAGGCGAUUAUGAAACAUGAUCGAGGAUAUCAUGUAAACAUGAGGAUCACCCAUGUAUGGGUAUUAUGGUAC |  |  | 50 nM | 11.6 nM |

| Sequence | apparent Kd [1] | apparent Kd [2] | apparent Kd [3] | apparent Kd [4] |
| --- | --- | --- | --- | --- |
| GGUGGACAUGAGGAUCACCCAUGUGAGGAUAUCGGCUGGCUACUCGCUGACGGCUGCUCGAGAAGGCGCAUUGU | 46.3 nM | 95.6 nM |  |  |
| UUACAUACAAAGGUACAUGAGGAUCACCCAUGUUUGUUGGGAAGAAGGGUAACAGUACUACAUAUAUAGGAUAUUUCACAAAUG |  |  | 106 nM | 73.4 nM |
| ACAUGAGGAUCACCCAUGUUAUCCGGGACUUCAAUUGUAUCUAGAAGGCUGUCUGCUUGUUAGUCAGAGGAUAUAGAUUCAAAU | 12.4 nM | 11.1 nM |  |  |
| UACAUGAGGAUCACCCAUGUUUUGUCGUGUAUGGUAUUUAUCUAGGAUAUCAAGUUGUUUAUUUAUGAGAAGGAGAAUAUUAAU | 34.3 nM | 38.1 nM |  |  |
| UUUUAACAUGAGGAUCACCCAUGUGAGGAUAUCGAAAUUUAUAUUAAUAUUAAUUUUUCGAGAAGGCACAUUUU | 132 nM | 150 nM |  |  |
| GGAUCGAUGUAGAAGGCUGUCCUAAAAUAGGACAGAGGAUAUACAUGAGGAUCACCCAUGUACUCCUUUAAAACGAUCCAAAUA | 5.44 nM | 7.59 nM |  |  |
| AAAAAACAUGAGGAUCACCCAUGUGAAAAUAUGGGAGGAUAUACAAACACGAAAGUGAAAGUAGAAGGCCUAAAAA |  |  | 97 nM | 25.6 nM |
| GAUAAACAUGAGGAUCACCCAUGUCAGGAUAUGCGCUAGCUAGCUAGCUAGCUAGCUAGCAGAAGGGACACUAC | 19.5 nM | 35 nM |  |  |
| CGCUACACCCAGAAGGACAUGAGGAUCACCCAUGUAGGAUAUGGGAGACACAGUCCCGUGUAGAGAAACUACGCUAGUGUAGCG |  |  | 344 nM | 112 nM |
| GGAUAGGACAGAGGAUAUACGUGCUAGAGAUACUAGCAAAUUUUCCUCACAUGAGGAUCACCCAUGUAGAAGGCUGUCCUAUCG | 24.6 nM | 511 nM |  |  |
| GGGACUCAAAGAGUACCAAUACGAACAUGAGGAUCACCCAUGUAGGAUAUGCUACUCAAAGAGUAGCAGAAGGACAUGUGCCUA | 15.3 nM | 82.2 nM |  |  |
| UAUAUUUAUGUAGGAUAUGGUAUAUAAAAUAUACCAGAAGGACAUGAGGAUCACCCAUGUAUGAAAUUCCAUAAUAACCGUGUA | 11.1 nM | 12.2 nM |  |  |
| AUUACAUGAGGAUCACCCAUGUACAGAACGUUUCAUUACAGUGAGGAUAUACGAAAUGUAGGAGCGUAGAAGGCACUGGGUACA |  |  | 129 nM | 40.1 nM |
| GUUUGGAGUGGAGGAUAUGCGGACGAACGAUAAGCAGAAGGCCACAUGAGGAUCACCCAUGUCGGCUGUGCCGGGUGGUUGACG | 41.6 nM | 50.8 nM |  |  |
| GCUAUCGAUGUAGGAUAUGAUAUAGAAACUAUGUCAGAAGGACAUGAGGAUCACCCAUGUCAAUGGAUGGAGAGAAGAGAUGGC | 26.7 nM | 52.5 nM |  |  |
| GUAGGGUCAGGAUAUACGGGCGGGAGGAUGUAUUGUAGUUGGUAGAAGGGACAUGAGGAUCACCCAUGUGAGAA | 34.3 nM | 30.5 nM |  |  |
| GAGUAGAUCCGAGGAUAUACAAUCCGGAAACGGUACAUGAGGAUCACCCAUGUAGAAGGCGGAUCUACAGGUACUAAAGUACCG | 5.99 nM | 9.24 nM |  |  |
| UGAGCUUCAGGAUAUAUAUGGCGACCGUGAGGUCGAAGGUUACAUGAGGAUCACCCAUGUAGAAGGGAAGUUCU | 34.5 nM | 187 nM |  |  |
| AGUCGGCGAGGAUAUACAUGAGGAUCACCCAUGUGAUAGAGUGCACGCGUACGUGUACGUAGAAGGCGCUGACA | 11.9 nM | 37.7 nM |  |  |
| ACCAGGGAUUCAGGAUAUAUUAGCCGAGGCCGCGUAGAAGGGAAAUCCUGACAUGAGGAUCACCCAUGUCGACCCGCCUUCCUA |  |  | 47.6 nM | 46.8 nM |
| GGAUAGGACAGAGGAUAUACGUGCUAGAGAUACUAGCAAAAUUUCCUGACAUGAGGAUCACCCAUGUAGAAGGCUGUCCUAUCG | 7.22 nM | 15.5 nM |  |  |
| GAGUGCUGAGGAUAUACAUGAGGAUCACCCAUGUGCUUCAACUAGGAGACUAGUAUUGGUAGAAGGCAGUACUC | 16.5 nM | 104 nM |  |  |
| GUCGUGUGAGGAUAUGGAUAGACGCAGUGACAGUCAGCGACCUAGAAGGCACAUGAGGAUCACCCAUGUAUGUG | 47.2 nM | 100 nM |  |  |
| GUGCACAUUCGAGGAUAUCGGAGAGGAGUCCUUCGAGAAGGCGAUUCGUGCCGUGUUAUUCUGGACAUGAGGAUCACCCAUGUG |  |  | 106 nM | 35.7 nM |
